High-throughput results: PubChem BioAssay, Broad Institute
Calb FLC = C. albicans growth inhibition with fluconazole, primary screen, CaCi-2 strain, Alamar Blue fluorescence | C. albicans CaCi-2 (fluconazole-resistant clinical isolate) + fluconazole, 48 h | growth inhibition, % (concentration not given with the values) | 300,000 compounds, 0.57% hits | AID 1979, 2009;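 active = growth inhibition above about 58% in most replicates, limit read from the data, passing the limit was not always enough; inconclusive = exactly half the replicates above a set limit; inactive = most replicates below a set limit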;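 note: all wells also contain fluconazole at 8 µg/ml as a sub-toxic cotreatment; 0% = median of DMSO wells and 100% = median of geldanamycin control wells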
HSF1 inhib = HSF1 inhibitors in luciferase reporter cells, primary screen, cell-based, NIH3T3, luminescence. NIH3T3-HGL HSE-luciferase, MG132-induced, luminescence 8 h; stronger effect = lower value. activity change, negative = inhibition, % at 7.5 µM (by protocol). 300,000 compounds, 0.77% hits. AID 2098, 2009;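 active = more than half of replicate wells show activity change below -50%, luminescence cut by over half; inconclusive = some wells, but at most half, below -50%; inactive = no replicate well below -50%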;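 note: luciferase reports HSF-1 transcriptional activity via heat shock element; 0% = median of DMSO wells and -100% = zero luminescence signal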
T cruzi inh = inhibitors of intracellular T. cruzi growth, primary screen, luminescence, NIH3T3 host cells. inhibition, % (concentration not given with the values). T. cruzi beta-gal in NIH3T3, 90 h. 300,000 compounds, 1.4% hits. AID 1885, 2009;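 active = mean inhibition across valid replicates above about 55%, limit read from the data; inconclusive = mean below that limit but half or more replicates reach it; inactive = mean below it, under half of replicates reach it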;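 note: signal also drops with host cell toxicity which is not excluded here; 0% = plate median of DMSO wells and 100% = zero luminescence signal; higher percent means less beta-gal luminescence so fewer parasites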
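System – NIH/3T3 host cells with β-galactosidase reporter T. cruzi · Doses – single 50 nL compound addition per well in DMSO · Reagent – 5000 T. cruzi trypomastigotes/well · Medium – Low-serum DMEM with 2% FBS · Timing – ≥90 h infection period, 3 h prior cell attachment · Evaluation – parasite load inhibition, % · Technique – GalScreen luminescence, 60 min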
HIF act = HIF pathway transcriptional activators, primary screen, cell-based, U2OS HRE-luciferase, luminescence. U2OS HRE-luciferase reporter; normalized: DMSO 0%, desferrioxamine 100%. 300,000 compounds, 0.32% hits. activation, % at 7.5 µM (by protocol);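 active = mean activation of at least 10% of the iron chelator positive control signal, with at least half of replicates also reaching 10%; inconclusive = mean and replicate majority disagree about reaching 10%; inactive = mean and most replicates under 10%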
HSF1 activator = HSF-1 activators, primary screen, NIH3T3-HGL cells, MG132 stress, luminescence, single point; NIH3T3-HGL HSF-1 luciferase reporter, 8 h; 100% = twice DMSO control signal; activation, % at 9 µM; 300,000 compounds, 1.7% hits; AID 504408, 2011;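 active = mean replicate activation of at least 50% with a set share of replicates each reaching 50%; inconclusive = only one of those two conditions met; inactive = mean below 50% and too few replicates reaching it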;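 note: 0% = median of the neutral control wells and 100% = twice that signal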
Active calls of the source: *; ? = inconclusive; . = no result given. Compounds with a hit are over-represented: about 4.4% of the library has one in this group of screens.

SMILES | Calb FLC | HSF1 inhib | T cruzi inh | HIF act | HSF1 activator
COc1ccc(C(=O)OCCOc2cccc(Cl)c2)cc1S(=O)(=O)N1CCOCC1 | 9 | 13 | 45 | 0 | 10
CCOc1ccc(CSC2=NCCN2)cc1[N+](=O)[O-] | -18 | -5 | 42 | 1 | 5
O=C(Nc1ccc(Cl)cc1)C1C2CCCCC21 (stereo not drawn) | 17 | 36 | 45 | -19 | 79*
COc1cc2ccccc2cc1C(=O)Nc1ccc(Cc2ccncc2)cc1 | 26 | -1 | 62* | 5 | 9
CCOc1ccc2c(C)c(Cl)c(=O)oc2c1 | -38 | 2 | -4 | 96* | 30
Cc1cccc(C)c1OCC(=O)NC1CC1 | 13 | -1 | -14 | 0 | 39
CCc1cc(=O)oc2c(CNCc3ccccc3F)c(O)c(Cl)cc12 | -2 | 13 | 7 | 1 | 64*
Nc1c(-c2ccc(Cl)cc2)cnn1-c1ccccc1 | -22 | 8 | 8 | 3 | 21
Cc1cc(NCCN2CCOCC2)n2nc(C)c(-c3ccc(Cl)cc3)c2n1 | 15 | 31 | 10 | -1 | 65*
CCCCCCc1c(C)nc(-n2[nH]c(C)c(CCO)c2=O)[nH]c1=O | 93* | 9 | -15 | -1 | 25
COc1cc(OC)cc(C(=O)N2CCN(S(C)(=O)=O)CC2)c1 | 2 | -82* | -13 | 0 | -85
Cc1ccc(-n2cc(CNCCCn3ccnc3C)c(-c3ccc(F)cc3)n2)cc1 | 4 | 4 | 84* | 0 | 10
Cc1ccccc1NC(=O)c1ccc([N+](=O)[O-])o1 | 19 | 13 | 36 | 1 | 13
COc1ccc(CCNCc2c(OC)ccc3ccccc23)cc1OC | -34 | -7 | 6 | 1 | 6
O=C(Nc1ccc2ccccc2c1)c1ccccc1F | -34 | 29 | -1 | -1 | 56*
CC(C)(C)c1ccc(NC(=O)N2CCCN(c3c(Cl)cncc3Cl)CC2)cc1 | 23 | -9 | 13 | 0 | -1
COC(=O)c1cc(C(=O)c2c(C)cc3ccccn23)cc([N+](=O)[O-])c1 | -3 | 11 | 18 | 1 | 17
Cc1ccc(NC(=O)Nc2ccc3c(c2)N(C)C(=O)CS3)nc1 | 5 | 14 | -16 | 1 | 7
OC1CCN(Cc2ccc(OCc3ccccc3)cc2)CC1 | 0 | -13 | 61* | 2 | -18
COc1cccc(NC(=O)CSc2nnc3ccc(-c4ccncc4)nn23)c1 | -5 | 16 | 1 | 2 | 58*
O=C(CSc1nc2c(c(=O)[nH]1)CCC2)Nc1cccc(F)c1 | -11 | 9 | -1 | 1 | 32
Cc1nc(NC(=O)c2ccccc2)sc1-c1csc(NCCc2ccccc2)n1 | 6 | 11 | 69* | 2 | 16
Cc1c(C)n(CCO)c2ncnc(Nc3ccc(F)cc3)c12 | 5 | 4 | -8 | 1 | 15
CN(CC(=O)Nc1ccc(F)cc1[N+](=O)[O-])Cc1ccccc1 | 12 | 0 | -8 | 1 | 17
CC(C)n1c(CN(C)c2ccccc2)nc2ccccc21 | -2 | 3 | -7 | -8 | 26
SMILES | Calb FLC | HSF1 inhib | T cruzi inh | HIF act | HSF1 activator
CCn1c(=O)cc(SCC(=O)N2CCN(C)CC2)c2ccccc21 | -16 | 33 | -2 | 1 | 63*
c1cnc2ccc3ncccc3c2c1 | -2 | 3 | 8 | -4 | 2
COc1ccc(NC(=S)N2CCN(C(=O)c3ccco3)CC2)cc1OC | 2 | -5 | -6 | 0 | -15
O=C(CCN1CCN(c2ccccc2)CC1)c1ccc(Br)cc1 | 20 | 8 | 62* | 2 | 11
Cc1ccc(CNC(=O)C2CCCN(S(=O)(=O)c3cccc4nonc34)C2)cc1 (stereo not drawn) | 7 | -3 | -7 | -22 | 2
Cc1ccnc(NC(=O)Nc2ccc3c(c2)N(C)C(=O)CS3)c1 | 6 | 30 | 4 | 4 | 69*
COc1ccccc1NC(=O)C12CCC(C)(C(=O)C1)C2(C)C (stereo not drawn) | 14 | -8 | -1 | 0 | 0
Cc1ccc2c(N)c(C(=O)N(c3ccccc3)c3ccccc3)sc2n1 | 16 | -47 | 67* | 1 | -54
Cc1ccc(N(CC(O)CON=C2c3ccccc3-c3ccccc32)S(C)(=O)=O)cc1 (stereo not drawn) | -24 | -2 | ? | 0 | 15
C=CCOc1ccccc1C(=O)/C=C1/C(=O)Nc2ccccc21 | -14 | 99 | 1 | 1 | 113*
O=Cc1ccc(OCc2ccc3ccccc3c2)cc1 | 20 | 44 | -16 | -19 | 60*
COc1ccc(N2C(=NC(=O)CCC3CCCC3)SC3CS(=O)(=O)CC32)cc1 (stereo not drawn) | 3 | -1 | 10 | 71* | -2
COC(=O)/C(=C\c1ccc([N+](=O)[O-])o1)NC(=O)c1ccccc1 | 102* | 7 | 49 | -21 | 12
Cc1ccccc1CC(=O)NC1CCCc2ccccc21 (stereo not drawn) | 4 | 37 | -10 | -9 | 65*
CN1CCC(N(C)C(=O)c2ccccc2Nc2ccc(SC(F)F)cc2)CC1 | 4 | -16 | 59* | . | -35
Cn1nc(-c2ccccn2)nc2c(=O)n(C)c(=O)nc1-2 | 4 | -94* | 59* | -4 | -94
Cc1onc(-c2ccccc2)c1C(=O)Nc1sc2c(c1C(N)=O)CCC2 | 8 | -59* | 24 | 1 | -66
O=C(NCCCN1CCCC1=O)c1ccc([N+](=O)[O-])s1 | 6 | 3 | 60* | 0 | -8
CCN(CC)c1ccc(N=Cc2ccc(N(CC)CC)cc2O)cc1 | 78* | 7 | 74* | 0 | 10
O=C(COc1ccccc1)Nc1nnc(-c2ccc3c(c2)CCCC3)o1 | 82* | 7 | -12 | 2 | 9
COc1cc(/C=N/NC(=O)c2c(-c3c(Cl)cccc3Cl)noc2C)ccc1OCC(N)=O | -12 | 1 | 2 | 0 | 4
O=C(Nc1nc(-c2ccccc2)cs1)C1CCCN(S(=O)(=O)c2cccc([N+](=O)[O-])c2)C1 (stereo not drawn) | -19 | -5 | 74* | 0 | 19
COc1ccc(-c2nnc(C)c3nocc23)cc1 | 7 | 1 | 3 | 0 | -14
Cc1ccc(-c2c(C(=O)N/N=C/C3CC=CCC3)nnn2-c2nonc2N)cc1 (stereo not drawn) | 8 | 2 | 5 | 0 | -8
COc1cccc(Nc2nc(-c3sc(C)nc3C)cs2)c1 | 3 | 23 | 4 | 0 | 41
N=c1c(C(=O)NC2CCCCC2)cc2c(=O)n3ccccc3nc2n1Cc1ccco1 | -1 | 5 | 22 | 0 | 0
